Reference: ChEMBL document CHEMBL4480402, “3,3'-Disubstituted 5,5'-Bi(1,2,4-triazine) Derivatives with Potent in Vitro and in Vivo Antimalarial Activity” (J Med Chem, 2019)
Values after ≈ are worked out from the molar mass of the structure shown.

Key:
[1] = Kinetic solubility of the compound in phosphate buffer at pH 6.5 after 30 mins by nephelometry; format: physicochemical; settings: read-out: Kinetic_solubility
How it was run: (§1)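 Kinetic aqueous solubility determined by nephelometry.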

[2] = Kinetic solubility of the compound in HCL buffer at pH 2 after 30 mins by nephelometry; format: physicochemical; settings: read-out: Kinetic_solubility; how it was run: as §1
[3] = Plasma concentration in Swiss mouse at […], iv via bolus administration measured up to 30 mins; format: ADME, organism-based
[4] = Plasma concentration in Swiss mouse at […], po via gavage administration measured up to 30 mins; format: ADME, organism-based; settings: in vivo, 0.5 h
[5] = Plasma concentration in Swiss mouse at 30 mg/kg, po via gavage administration measured at 60 to 120 mins; format: ADME, organism-based; settings: in vivo
How it was run: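 Non-fasted male Swiss outbred mice (24–33 g) with free access to food and water, two mice per dose. Dosed by bolus tail-vein IV injection or oral gavage. Blood taken up to 24 h by submandibular bleed or terminal cardiac puncture into tubes with heparin and a stabilization cocktail, at most two samples per mouse. Plasma stored at -20 °C until analysis.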

[6] = Apparent permeability across apical to basolateral side in human Caco2 cells assessed as mass balance; format: ADME, cell-based; settings: Caco-2, read-out: permeability
[7] = Apparent permeability across basolateral to apical side in human Caco2 cells assessed as mass balance; format: ADME, cell-based; settings: Caco-2, read-out: permeability
[8] = Apparent permeability across apical to basolateral side in human Caco2 cells; format: ADME, cell-based; settings: Caco-2

SMILES	solubility kinetic at 0.5 h [1] [µg/mL]	solubility kinetic at 0.5 h [2] [µg/mL]	further results
CCCSc1nncc(-c2cnnc(SCCC)n2)n1	3.1 to 6.3 (≈ 10.1 to 20.4 µM)	3.1 to 6.3 (≈ 10.1 to 20.4 µM)	–
CSc1nncc(-c2cnnc(SCCN(C)C)n2)n1	6.3 to 12.5 (≈ 20.4 to 40.4 µM)	6.3 to 12.5 (≈ 20.4 to 40.4 µM)	concentration at 0.5 h [3]: > 20 nM; Drug uptake [4]: Not Active; Drug uptake [5]: Active; recovery [6]: 85%; recovery [7]: 90%; Papp A→B [8]: 49 ×10⁻⁶ cm/s
CCCCSc1nncc(-c2cnnc(SCCCC)n2)n1	< 1.6	< 1.6	–
CSc1nncc(-c2cnnc(SC3CCCC3)n2)n1	6.3 to 12.5 (≈ 20.6 to 40.8 µM)	6.3 to 12.5 (≈ 20.6 to 40.8 µM)	–
OCCCSc1nncc(-c2cnnc(SCCCO)n2)n1	60 to 100 (≈ 176 to 294 µM)	25 to 50 (≈ 73.4 to 147 µM)	–
CSc1nncc(-c2cnnc(SCCCO)n2)n1	50 to 100 (≈ 169 to 337 µM)	50 to 100 (≈ 169 to 337 µM)	–
CC(C)CSc1nncc(-c2cnnc(SCC(C)C)n2)n1	1.6 to 3.1 (≈ 4.75 to 9.21 µM)	1.6 to 3.1 (≈ 4.75 to 9.21 µM)	–

Continued, in another order:

solubility kinetic at 0.5 h [1] [µg/mL]	solubility kinetic at 0.5 h [2] [µg/mL]	SMILES	further results
3.1 to 6.3 (≈ 12.3 to 25 µM)	6.3 to 12.5 (≈ 25 to 49.5 µM)	CSc1nncc(-c2cnnc(SC)n2)n1	–
50 to 100 (≈ 170 to 341 µM)	25 to 50 (≈ 85.2 to 170 µM)	CSc1nncc(-c2cnnc(OCCN(C)C)n2)n1	–
50 to 100 (≈ 227 to 454 µM)	> 100	COc1nncc(-c2cnnc(OC)n2)n1	–
12.5 to 25 (≈ 36.7 to 73.4 µM)	12.5 to 25 (≈ 36.7 to 73.4 µM)	COCCSc1nncc(-c2cnnc(SCCOC)n2)n1	–
